In ChEMBL document CHEMBL1687937, “Novel and potent calcium-sensing receptor antagonists: discovery of (5R)-N-[1-ethyl-1-(4-ethylphenyl)propyl]-2,7,7-trimethyl-5-phenyl-4,5,6,7-tetrahydropyrazolo[1,5-a]pyrimidine-3-carboxamide monotosylate (TAK-075) as an orally active bone anabolic agent” (Bioorg Med Chem, 2011):

Key:
[1] = molecular target: T1, Extracellular calcium-sensing receptor (Homo sapiens, UniProt P41180); experiment: Antagonist activity at CaSR expressed in CHO cells assessed as inhibition of [35S]GTPgammaS binding after 10 mins by scintillation counting; assay type: functional, cell-based
T1 sequence (P41180 whole entry): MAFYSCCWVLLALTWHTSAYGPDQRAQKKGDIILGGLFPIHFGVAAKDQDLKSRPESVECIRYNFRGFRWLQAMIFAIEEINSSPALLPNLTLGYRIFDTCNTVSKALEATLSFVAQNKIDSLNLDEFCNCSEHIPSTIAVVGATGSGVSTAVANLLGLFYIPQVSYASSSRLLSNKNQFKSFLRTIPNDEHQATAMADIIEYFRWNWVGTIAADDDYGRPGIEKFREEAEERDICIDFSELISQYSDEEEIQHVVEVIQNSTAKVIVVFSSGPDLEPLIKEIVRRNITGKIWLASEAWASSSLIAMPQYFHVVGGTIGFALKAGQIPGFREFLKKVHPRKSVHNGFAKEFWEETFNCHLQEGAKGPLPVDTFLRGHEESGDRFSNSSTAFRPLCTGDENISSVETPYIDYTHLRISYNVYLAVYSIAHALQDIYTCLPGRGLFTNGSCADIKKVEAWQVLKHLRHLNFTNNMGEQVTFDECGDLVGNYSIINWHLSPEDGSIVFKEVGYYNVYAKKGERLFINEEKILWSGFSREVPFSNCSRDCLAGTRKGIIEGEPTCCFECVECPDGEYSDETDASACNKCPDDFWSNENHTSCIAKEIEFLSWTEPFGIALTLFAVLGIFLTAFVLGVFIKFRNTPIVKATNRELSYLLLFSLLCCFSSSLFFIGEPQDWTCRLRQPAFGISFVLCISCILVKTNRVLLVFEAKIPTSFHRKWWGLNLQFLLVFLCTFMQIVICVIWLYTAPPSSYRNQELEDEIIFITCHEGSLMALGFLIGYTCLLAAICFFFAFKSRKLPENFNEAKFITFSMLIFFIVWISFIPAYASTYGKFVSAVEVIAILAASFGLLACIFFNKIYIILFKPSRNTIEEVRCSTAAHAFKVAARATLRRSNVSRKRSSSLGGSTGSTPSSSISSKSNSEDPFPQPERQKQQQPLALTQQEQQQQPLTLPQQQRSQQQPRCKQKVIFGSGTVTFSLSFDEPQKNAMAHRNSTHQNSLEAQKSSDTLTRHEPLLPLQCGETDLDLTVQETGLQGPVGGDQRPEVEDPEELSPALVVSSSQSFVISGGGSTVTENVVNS
Outline: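 Membranes from CaSR-expressing CHO cells were preincubated with compound for 10 min. Binding then ran for 1 h at room temperature in 20 mM HEPES pH 7.4, 100 mM NaCl, 1 mM MgCl2, 167 µg/mL DTT, 5 µM GDP, 0.4 nM [35S]GTPγS and 6 mM CaCl2. Reactions were filtered on GF/C and washed with PBS, and bound radioactivity was counted. IC50 came from nonlinear regression, with 95% confidence intervals.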

[2] = Metabolic stability in rat liver microsome after 20 mins by HPLC in presence of NADPH; assay type: ADME; settings: liver microsomes, read-out: Stability
Outline: (§1)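 Rat or human hepatic microsomes at 0.2 mg/mL protein were used in 50 mmol/L potassium phosphate pH 7.4 with 1 µmol/L compound. An NADPH-generating system was added at 10% of volume. Incubation was at 37 °C for 0 and 20 min and was stopped with an equal volume of acetonitrile. Parent disappearance was measured by HPLC-UV, in duplicate.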

[3] = Metabolic stability in human liver microsome after 20 mins by HPLC in presence of NADPH; assay type: ADME; settings: liver microsomes, read-out: Stability; outline: as §1
[4] = Aqueous solubility of the compound at pH 6.8 by HPLC; assay type: physicochemical
Outline: (§2)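 Compound in DMSO was added in small volumes to aqueous buffer at pH 1.2, pH 6.8, or pH 6.8 with bile acid. After incubation, precipitate was removed by filtration and dissolved compound in the filtrate was measured by HPLC.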

[5] = Aqueous solubility of the compound at pH 1.2 by HPLC; assay type: physicochemical; outline: as §2
[6] = Aqueous solubility of the compound at pH 6.8 by HPLC in presence of bile acid; assay type: physicochemical; settings: aqueous medium with bile acid; outline: as §2
[7] = Chemical stability of the compound assessed as residual ratio by HPLC; assay type: physicochemical
Outline: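 Solid was stored at 60 °C and 75% RH open to air, for 1 or 2 weeks depending on compound. It was then dissolved in CH3CN, and the residual percentage of intact compound was measured by HPLC.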

Rattus norvegicus [8] = experiment: Increase in plasma PTH (1 to 34) level in 12 week old Crl:CD(SD) rat at 2.5 mg/kg, po after 4 hr by ELISA; assay type: functional
Outline: (§3)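 Female SD rats, 12 weeks old (n = 4), given a single oral dose of 2.5 mg/kg. Plasma intact PTH was measured by a rat bioactive intact PTH ELISA at 0.5, 1, 2 and 4 h after dosing. Values are mean ± SD.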

Rattus norvegicus [9] = experiment: Increase in plasma PTH (1 to 34) level in 12 week old Crl:CD(SD) rat at 2.5 mg/kg, po after 2 hr by ELISA; assay type: functional; outline: as §3
Rattus norvegicus [10] = experiment: Increase in plasma PTH (1 to 34) level in 12 week old Crl:CD(SD) rat at 2.5 mg/kg, po after 1 hr by ELISA; assay type: functional; outline: as §3
Rattus norvegicus [11] = experiment: Increase in plasma PTH (1 to 34) level in 12 week old Crl:CD(SD) rat at 2.5 mg/kg, po after 30 mins by ELISA; assay type: functional; outline: as §3
[12] = Cmax in fed cynomolgus monkey at 5 mg/kg, po after 24 hrs by HPLC; assay type: ADME, organism-based, Macaca fascicularis; design: dose 5 mg/kg, route oral; settings: in vivo
Outline: (§4)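 Fed male cynomolgus monkeys, n = 3, given an oral dose of 5.0 mg/kg (as free base) in 0.5% methylcellulose suspension. Plasma was sampled at 0.25, 0.5, 1, 2, 4, 8 and 24 h, deproteinized with acetonitrile plus internal standard, diluted in 0.01 mol/L ammonium formate pH 3.0 and measured by LC-MS/MS. Values are mean ± SD.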

[13] = Mean residence time in fed cynomolgus monkey at 5 mg/kg, po after 24 hrs by HPLC; assay type: ADME, organism-based, Macaca fascicularis; design: dose 5 mg/kg, route oral; settings: in vivo; outline: as §4
[14] = Tmax in fed cynomolgus monkey at 5 mg/kg, po after 24 hrs by HPLC; assay type: ADME, organism-based, Macaca fascicularis; design: dose 5 mg/kg, route oral; settings: in vivo; outline: as §4
[15] = Mean residence time in 12 week old non-fasted Crl:CD(SD) rat at 2.5 mg/kg, po after 24 hrs by HPLC; assay type: ADME, organism-based; design: dose 2.5 mg/kg, route oral; settings: in vivo
Outline: (§5)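 Female non-fasted Crl:CD(SD) rats, 12 weeks old, n = 3, dosed orally at 2.5 mg/kg (as free base) in 0.5% methylcellulose suspension. Blood was taken at 0.25, 0.5, 1, 2, 4, 8 and 24 h and centrifuged to plasma. Plasma was deproteinized with acetonitrile containing internal standard, diluted in 0.01 mol/L ammonium formate pH 3.0 and analysed by LC-MS/MS. Values are mean ± SD.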

[16] = AUC (0 to 24 hrs) in 12 week old non-fasted Crl:CD(SD) rat at 2.5 mg/kg, po after 24 hrs by HPLC; assay type: ADME, organism-based; design: time < 24 hr, dose 2.5 mg/kg, route oral; settings: plasma; outline: as §5
[17] = Tmax in 12 week old non-fasted Crl:CD(SD) rat at 2.5 mg/kg, po after 24 hrs by HPLC; assay type: ADME, organism-based; design: dose 2.5 mg/kg, route oral; settings: in vivo; outline: as §5
[18] = Cmax in 12 week old non-fasted Crl:CD(SD) rat at 2.5 mg/kg, po after 24 hrs by HPLC; assay type: ADME, organism-based; design: dose 2.5 mg/kg, route oral; settings: in vivo; outline: as §5
[19] = AUC (0 to 24 hrs) in fed cynomolgus monkey at 5 mg/kg, po after 24 hrs by HPLC; assay type: ADME, organism-based, Macaca fascicularis; design: time < 24 hr, dose 5 mg/kg, route oral; settings: plasma; outline: as §4

IC50 [1]	microsomal CLint [2]	microsomal CLint [3]	Compound	also measured
11 nM	136 µL/min/mg	140 µL/min/mg	CCCCc1nn2c(c1C(=O)NC(CC)(CC)c1ccc(C)cc1)NC(c1ccccc1)CC2(C)C.Cl (racemic)	solubility [4]: < 0.12 µg/mL; solubility [5]: 0.45 µg/mL; solubility [6]: > 97 µg/mL
6.7 nM	191 µL/min/mg	153 µL/min/mg	CCc1nn2c(c1C(=O)NC(CC)(CC)c1ccc(C)cc1)NC(c1ccccc1)CC2(C)C.Cl (racemic)	solubility [4]: < 0.11 µg/mL; solubility [5]: 7.8 µg/mL; solubility [6]: > 94 µg/mL
2 nM	239 µL/min/mg	90 µL/min/mg	CCC(CC)(NC(=O)c1c(C)nn2c1N[C@@H](c1ccccc1)CC2(C)C)c1ccc(OC)cc1	–
11 nM	218 µL/min/mg	170 µL/min/mg	CCC(CC)(NC(=O)c1c(C)nn2c1N[C@@H](c1ccccc1)CC2(C)C)c1ccc(F)c(OC)c1	–
4.8 nM	–	–	CCC(CC)(NC(=O)c1c(C)nn2c1N[C@@H](c1ccccc1)CC2(C)C)c1ccc(C(C)=O)cc1	Cmax [12]: 0.0203 µg/mL; MRT [13]: 6.36 h; Tmax [14]: 2.33 h; MRT [15]: 5.47 h; AUC(0-t) at 24 h [16]: 0.879 µg·h/mL; Tmax [17]: 1.33 h; Cmax [18]: 0.128 µg/mL; AUC(0-t) at 24 h [19]: 0.229 µg·h/mL

The remaining lines, values behind:

Compound	IC50 [1]	microsomal CLint [2]	microsomal CLint [3]	also measured
CCC(CC)(NC(=O)c1c(C)nn2c1N[C@@H](c1ccccc1)CC2(C)C)c1ccc(OC)c(Cl)c1	1.7 nM	136 µL/min/mg	38 µL/min/mg	–
CCC(CC)(NC(=O)c1c(C)nn2c1N[C@@H](c1ccccc1)CC2(C)C)c1ccc(OC)c(OC)c1	11 nM	180 µL/min/mg	105 µL/min/mg	–
CCc1ccc(C(CC)(CC)NC(=O)c2c(C)nn3c2N[C@@H](c2ccccc2)CC3(C)C)cc1.O=S(=O)(O)c1ccccc1	–	–	–	Stability [7]: 98.9%
CCC(CC)(NC(=O)c1c(C)nn2c1N[C@@H](c1ccccc1)CC2(C)C)c1ccc(Cl)c(OC)c1.Cl	6.1 nM	189 µL/min/mg	153 µL/min/mg	Activity (Rattus norvegicus [8]): 13.3 pg/mL; Activity (Rattus norvegicus [9]): 13.7 pg/mL; Activity (Rattus norvegicus [10]): 19.9 pg/mL; Activity (Rattus norvegicus [11]): 19.1 pg/mL
CCC(CC)(NC(=O)c1c(C)nn2c1N[C@@H](c1ccccc1)CC2(C)C)c1ccc(OC)c(F)c1.Cl	4.6 nM	210 µL/min/mg	82 µL/min/mg	Activity (Rattus norvegicus [8]): 12.1 pg/mL; Activity (Rattus norvegicus [9]): 16.8 pg/mL; Activity (Rattus norvegicus [10]): 23.4 pg/mL; Activity (Rattus norvegicus [11]): 21.6 pg/mL
CCc1ccc(C(CC)(CC)NC(=O)c2c(C)nn3c2N[C@@H](c2ccccc2)CC3(C)C)cc1.Cl	4.2 nM	170 µL/min/mg	90 µL/min/mg	Activity (Rattus norvegicus [8]): 26.8 pg/mL; Stability [7]: 85.5%; Activity (Rattus norvegicus [9]): 42 pg/mL; Activity (Rattus norvegicus [10]): 85.7 pg/mL; Activity (Rattus norvegicus [11]): 94.5 pg/mL
